Blank lines part the entries; values can stand above or below the compound they belong to.
Assays:
Format in all cases: cell-based
[1] = target: Transient receptor potential cation channel subfamily V member 1 (Homo sapiens) (UniProt Q8NER1); assay: Antagonist activity at recombinant human TRPV1 stably expressed in HEK293 cells assessed as inhibition of capsaicin-induced calcium flux at 200 uM preincubated for 5 mins followed by capsaicin addition and measured after 180 secs by Fluo-8 Calcium dye based fluorescence assay relative to control; settings: time 8.0 min
Transient receptor potential cation channel subfamily V member 1 (Homo sapiens), sequence (Q8NER1 whole entry): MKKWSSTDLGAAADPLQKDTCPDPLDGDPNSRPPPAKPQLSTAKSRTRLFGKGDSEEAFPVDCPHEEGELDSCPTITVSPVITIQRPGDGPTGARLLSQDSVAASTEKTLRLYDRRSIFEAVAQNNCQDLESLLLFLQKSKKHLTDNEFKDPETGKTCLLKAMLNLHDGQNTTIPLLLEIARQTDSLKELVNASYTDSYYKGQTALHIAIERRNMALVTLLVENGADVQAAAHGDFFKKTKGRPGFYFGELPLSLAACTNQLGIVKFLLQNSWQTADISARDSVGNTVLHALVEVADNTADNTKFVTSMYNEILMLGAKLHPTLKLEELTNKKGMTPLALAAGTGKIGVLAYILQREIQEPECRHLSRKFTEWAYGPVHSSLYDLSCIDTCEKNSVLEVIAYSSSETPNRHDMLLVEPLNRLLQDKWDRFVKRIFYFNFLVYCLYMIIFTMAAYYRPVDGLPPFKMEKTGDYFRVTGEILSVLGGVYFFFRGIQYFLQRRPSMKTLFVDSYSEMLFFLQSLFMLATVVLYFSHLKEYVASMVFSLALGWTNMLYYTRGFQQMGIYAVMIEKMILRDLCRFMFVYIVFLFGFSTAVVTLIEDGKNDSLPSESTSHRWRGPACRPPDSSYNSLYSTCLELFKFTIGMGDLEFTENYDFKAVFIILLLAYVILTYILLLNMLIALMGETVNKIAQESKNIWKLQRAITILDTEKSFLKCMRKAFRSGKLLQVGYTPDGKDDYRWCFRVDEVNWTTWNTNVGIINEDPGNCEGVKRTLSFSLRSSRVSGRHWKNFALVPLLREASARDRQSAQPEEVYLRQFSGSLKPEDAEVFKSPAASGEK
How it was run: (§1)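 Ca2+ flux assay in HEK293 cells stably expressing human TRPA1 or TRPV1. Test compound was given at 66.7–333 μM, then cells were challenged with agonist at its EC80: AITC 10 μM for TRPA1, capsaicin 0.1 μM for TRPV1. % inhibition is normalized to the EC80 agonist response. n = 3.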

[2] = target: Transient receptor potential cation channel subfamily A member 1 (Homo sapiens) (UniProt O75762); assay: Antagonist activity at recombinant human TRPA1 stably expressed in HEK293 cells assessed as inhibition of AITC-induced calcium flux at 66.7 uM preincubated for 5 mins followed by AITC addition and measured after 180 secs by Fluo-8 Calcium dye based fluorescence assay relative to control; settings: time 8.0 min; how it was run: as §1
Transient receptor potential cation channel subfamily A member 1 (Homo sapiens), sequence (O75762 whole entry): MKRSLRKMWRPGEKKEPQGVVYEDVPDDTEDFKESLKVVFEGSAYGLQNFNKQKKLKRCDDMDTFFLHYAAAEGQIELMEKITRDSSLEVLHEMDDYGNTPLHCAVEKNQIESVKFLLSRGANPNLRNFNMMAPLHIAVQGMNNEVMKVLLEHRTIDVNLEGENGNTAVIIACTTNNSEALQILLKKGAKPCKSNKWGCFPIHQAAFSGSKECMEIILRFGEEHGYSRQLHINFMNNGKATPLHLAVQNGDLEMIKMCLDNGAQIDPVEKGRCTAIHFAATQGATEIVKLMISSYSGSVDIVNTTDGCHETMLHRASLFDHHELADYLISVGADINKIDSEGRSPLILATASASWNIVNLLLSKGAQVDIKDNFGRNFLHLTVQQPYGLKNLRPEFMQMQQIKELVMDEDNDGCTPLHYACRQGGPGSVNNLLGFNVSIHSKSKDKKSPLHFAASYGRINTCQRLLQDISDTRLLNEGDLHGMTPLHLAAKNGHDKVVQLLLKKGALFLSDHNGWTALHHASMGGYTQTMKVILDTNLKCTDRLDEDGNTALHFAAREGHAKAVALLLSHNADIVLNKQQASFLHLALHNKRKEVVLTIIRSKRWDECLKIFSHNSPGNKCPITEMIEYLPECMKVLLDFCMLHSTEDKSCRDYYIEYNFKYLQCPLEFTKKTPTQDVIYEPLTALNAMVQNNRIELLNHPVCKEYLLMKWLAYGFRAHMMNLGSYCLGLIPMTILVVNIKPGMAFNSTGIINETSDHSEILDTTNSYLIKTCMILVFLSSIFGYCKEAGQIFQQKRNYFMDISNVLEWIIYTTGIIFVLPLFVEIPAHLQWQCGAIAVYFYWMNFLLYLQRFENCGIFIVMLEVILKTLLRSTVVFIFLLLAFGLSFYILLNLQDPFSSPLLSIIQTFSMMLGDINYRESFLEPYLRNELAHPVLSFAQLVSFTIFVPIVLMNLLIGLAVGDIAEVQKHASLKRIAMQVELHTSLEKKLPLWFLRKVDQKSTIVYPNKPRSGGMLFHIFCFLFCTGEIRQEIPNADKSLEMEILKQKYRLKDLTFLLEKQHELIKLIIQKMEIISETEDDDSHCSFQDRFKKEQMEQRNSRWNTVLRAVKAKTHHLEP

[3] = target: T1, Transient receptor potential cation channel subfamily M member 8 (Homo sapiens, UniProt Q7Z2W7); assay: Antagonist activity at recombinant human TRPM8 transiently expressed in HEK293 cells assessed as inhibition of menthol-induced calcium flux by whole-cell patch-clamp electrophysiological method
How it was run: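 Whole-cell patch clamp of HEK293 cells transiently transfected with human TRPM8. Currents were evoked by 500 μM menthol and recorded at +80 mV. Test compound was applied at 1 nM–0.1 mM. Currents were normalized and fitted for IC50. n = 3 cells, SEM.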
Target sequence in this assay (Q7Z2W7 whole entry): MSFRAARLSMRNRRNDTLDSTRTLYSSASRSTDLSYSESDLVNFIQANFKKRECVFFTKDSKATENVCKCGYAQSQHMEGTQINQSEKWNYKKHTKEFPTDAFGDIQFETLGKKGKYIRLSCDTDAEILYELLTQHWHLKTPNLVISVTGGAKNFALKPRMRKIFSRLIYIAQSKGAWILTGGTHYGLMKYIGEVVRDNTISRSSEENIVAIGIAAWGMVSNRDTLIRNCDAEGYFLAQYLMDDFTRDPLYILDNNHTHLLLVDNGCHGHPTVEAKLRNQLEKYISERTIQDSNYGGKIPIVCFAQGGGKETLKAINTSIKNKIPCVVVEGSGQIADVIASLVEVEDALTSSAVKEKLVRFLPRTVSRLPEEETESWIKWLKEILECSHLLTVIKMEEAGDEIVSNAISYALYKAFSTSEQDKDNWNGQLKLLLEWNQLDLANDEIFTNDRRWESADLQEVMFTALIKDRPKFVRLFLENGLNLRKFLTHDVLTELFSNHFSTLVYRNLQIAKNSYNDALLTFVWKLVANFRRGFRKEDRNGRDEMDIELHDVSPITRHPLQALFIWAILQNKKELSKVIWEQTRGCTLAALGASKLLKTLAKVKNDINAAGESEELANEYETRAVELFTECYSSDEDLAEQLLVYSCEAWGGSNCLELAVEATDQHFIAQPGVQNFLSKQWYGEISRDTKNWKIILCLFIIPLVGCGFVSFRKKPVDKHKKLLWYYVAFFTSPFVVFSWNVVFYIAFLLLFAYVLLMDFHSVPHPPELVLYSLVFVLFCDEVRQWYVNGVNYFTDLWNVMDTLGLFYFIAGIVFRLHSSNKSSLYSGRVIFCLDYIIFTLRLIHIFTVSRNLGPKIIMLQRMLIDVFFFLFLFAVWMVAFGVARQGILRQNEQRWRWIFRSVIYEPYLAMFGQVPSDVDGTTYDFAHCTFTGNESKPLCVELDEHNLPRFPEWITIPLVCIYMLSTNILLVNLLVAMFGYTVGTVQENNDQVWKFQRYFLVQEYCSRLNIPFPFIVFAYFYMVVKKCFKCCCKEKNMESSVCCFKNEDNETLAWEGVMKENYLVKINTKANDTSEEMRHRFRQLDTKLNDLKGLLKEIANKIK

[4] = target: Transient receptor potential cation channel subfamily V member 1 (Homo sapiens) (UniProt Q8NER1); assay: Antagonist activity at recombinant human TRPV1 stably expressed in HEK293 cells assessed as inhibition of capsaicin-induced calcium flux at 333 uM preincubated for 5 mins followed by capsaicin addition and measured after 180 secs by Fluo-8 Calcium dye based fluorescence assay relative to control; settings: time 8.0 min; how it was run: as §1
[5] = target: Transient receptor potential cation channel subfamily A member 1 (Homo sapiens) (UniProt O75762); assay: Antagonist activity at recombinant human TRPA1 stably expressed in HEK293 cells assessed as inhibition of AITC-induced calcium flux at 333 uM preincubated for 5 mins followed by AITC addition and measured after 180 secs by Fluo-8 Calcium dye based fluorescence assay relative to control; settings: time 8.0 min; how it was run: as §1
[6] = target: Transient receptor potential cation channel subfamily V member 1 (Homo sapiens) (UniProt Q8NER1); assay: Antagonist activity at recombinant human TRPV1 stably expressed in HEK293 cells assessed as inhibition of capsaicin-induced calcium flux at 267 uM preincubated for 5 mins followed by capsaicin addition and measured after 180 secs by Fluo-8 Calcium dye based fluorescence assay relative to control; settings: time 8.0 min; how it was run: as §1
[7] = target: T1, Transient receptor potential cation channel subfamily M member 8; assay: Antagonist activity at recombinant human TRPM8 stably expressed in HEK293 cells assessed as inhibition of icilin-induced intracellular calcium level by Fluo-4NW probe based fluorescence assay
How it was run: (§2)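 Fluo-4 NW calcium imaging in HEK293 cells expressing human or rat TRPM8. Agonist was 500 nM icilin or 100 μM menthol, with test compound at 0.1–10 μM. IC50 was taken from concentration–response curves. Mean ± SEM, n = 3, N = 3.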
Target sequence in this assay (Q7Z2W7 whole entry): as above

[8] = target: Transient receptor potential cation channel subfamily A member 1 (Homo sapiens) (UniProt O75762); assay: Agonist activity at recombinant human TRPA1 stably expressed in HEK293 cells at 333 uM measured after 180 secs by Fluo-8 Calcium dye based fluorescence assay relative to control; settings: time 180.0 sec
How it was run: (§3)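 Ca2+ flux assay in HEK293 cells stably expressing human TRPA1 or TRPV1. Test concentrations were 66.7–333 μM, applied alone. Response is expressed as % activation, normalized to the Emax agonist concentration: AITC 300 μM for TRPA1, capsaicin 3 μM for TRPV1. n = 3.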

[9] = target: T1, Transient receptor potential cation channel subfamily M member 8; assay: Antagonist activity at recombinant human TRPM8 stably expressed in HEK293 cells assessed as inhibition of menthol-induced intracellular calcium level by Fluo-4NW probe based fluorescence assay; how it was run: as §2
Target sequence in this assay (Q7Z2W7 whole entry): as above

[10] = target: Transient receptor potential cation channel subfamily A member 1 (Homo sapiens) (UniProt O75762); assay: Agonist activity at recombinant human TRPA1 stably expressed in HEK293 cells at 66.7 uM measured after 180 secs by Fluo-8 Calcium dye based fluorescence assay relative to control; settings: time 180.0 sec; how it was run: as §3
[11] = target: Transient receptor potential cation channel subfamily V member 1 (Homo sapiens) (UniProt Q8NER1); assay: Agonist activity at recombinant human TRPV1 stably expressed in HEK293 cells at 267 uM measured after 180 secs by Fluo-8 Calcium dye based fluorescence assay relative to control; settings: time 180.0 sec; how it was run: as §3
[12] = target: Transient receptor potential cation channel subfamily A member 1 (Homo sapiens) (UniProt O75762); assay: Antagonist activity at recombinant human TRPA1 stably expressed in HEK293 cells assessed as inhibition of AITC-induced calcium flux at 267 uM preincubated for 5 mins followed by AITC addition and measured after 180 secs by Fluo-8 Calcium dye based fluorescence assay relative to control; settings: time 8.0 min; how it was run: as §1
[13] = target: Transient receptor potential cation channel subfamily V member 1 (Homo sapiens) (UniProt Q8NER1); assay: Agonist activity at recombinant human TRPV1 stably expressed in HEK293 cells at 133 uM measured after 180 secs by Fluo-8 Calcium dye based fluorescence assay relative to control; settings: time 180.0 sec; how it was run: as §3
[14] = target: Transient receptor potential cation channel subfamily A member 1 (Homo sapiens) (UniProt O75762); assay: Antagonist activity at recombinant human TRPA1 stably expressed in HEK293 cells assessed as inhibition of AITC-induced calcium flux at 133 uM preincubated for 5 mins followed by AITC addition and measured after 180 secs by Fluo-8 Calcium dye based fluorescence assay relative to control; settings: time 8.0 min; how it was run: as §1
[15] = target: T2, Transient receptor potential cation channel subfamily M member 8 (Rattus norvegicus, UniProt Q8R455); assay: Antagonist activity at recombinant rat TRPM8 stably expressed in HEK293 cells assessed as inhibition of icilin-induced intracellular calcium level by Fluo-4NW probe based fluorescence assay; how it was run: as §2
T2 sequence (Q8R455 whole entry): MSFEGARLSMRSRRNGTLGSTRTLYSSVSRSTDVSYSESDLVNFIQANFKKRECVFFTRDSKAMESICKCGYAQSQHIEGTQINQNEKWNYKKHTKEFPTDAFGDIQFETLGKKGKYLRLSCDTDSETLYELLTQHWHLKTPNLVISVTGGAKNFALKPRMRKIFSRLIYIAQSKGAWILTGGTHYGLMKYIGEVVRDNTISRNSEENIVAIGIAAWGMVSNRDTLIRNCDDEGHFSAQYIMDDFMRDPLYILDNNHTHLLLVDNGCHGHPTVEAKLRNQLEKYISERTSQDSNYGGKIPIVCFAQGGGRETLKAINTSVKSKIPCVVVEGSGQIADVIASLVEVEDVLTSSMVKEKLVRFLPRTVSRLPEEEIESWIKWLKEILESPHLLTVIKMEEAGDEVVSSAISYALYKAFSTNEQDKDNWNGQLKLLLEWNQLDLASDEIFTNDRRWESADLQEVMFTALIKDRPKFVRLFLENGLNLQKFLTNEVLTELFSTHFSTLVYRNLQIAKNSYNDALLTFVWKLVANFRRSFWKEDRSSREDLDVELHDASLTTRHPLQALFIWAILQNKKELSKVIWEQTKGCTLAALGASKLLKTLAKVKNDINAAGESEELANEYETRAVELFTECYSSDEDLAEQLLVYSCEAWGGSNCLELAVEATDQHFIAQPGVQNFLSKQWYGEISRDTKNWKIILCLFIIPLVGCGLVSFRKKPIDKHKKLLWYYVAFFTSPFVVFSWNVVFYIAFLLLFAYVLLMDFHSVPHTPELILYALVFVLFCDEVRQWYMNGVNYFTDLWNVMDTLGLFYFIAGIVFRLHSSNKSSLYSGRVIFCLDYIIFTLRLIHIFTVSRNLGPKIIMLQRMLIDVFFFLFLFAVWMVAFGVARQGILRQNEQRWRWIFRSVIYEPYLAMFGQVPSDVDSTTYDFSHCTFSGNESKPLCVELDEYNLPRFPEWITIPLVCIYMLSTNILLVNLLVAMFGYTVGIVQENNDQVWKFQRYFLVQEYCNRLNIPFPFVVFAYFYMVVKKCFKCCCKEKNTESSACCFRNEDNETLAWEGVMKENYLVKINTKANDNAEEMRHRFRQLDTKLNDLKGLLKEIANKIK

[16] = target: T2, Transient receptor potential cation channel subfamily M member 8; assay: Antagonist activity at recombinant rat TRPM8 stably expressed in HEK293 cells assessed as inhibition of menthol-induced intracellular calcium level by Fluo-4NW probe based fluorescence assay; how it was run: as §2
Homo sapiens [17] = species on record: Homo sapiens; assay: Selectivity ratio of IC50 for antagonist activity at human TRPV1 stably expressed in HEK293 cells to IC50 for antagonist activity at recombinant human TRPM8 stably expressed in HEK293 cells
[18] = target: Transient receptor potential cation channel subfamily A member 1 (Homo sapiens) (UniProt O75762); assay: Agonist activity at recombinant human TRPA1 stably expressed in HEK293 cells at 267 uM measured after 180 secs by Fluo-8 Calcium dye based fluorescence assay relative to control; settings: time 180.0 sec; how it was run: as §3
[19] = target: Transient receptor potential cation channel subfamily A member 1 (Homo sapiens) (UniProt O75762); assay: Agonist activity at recombinant human TRPA1 stably expressed in HEK293 cells at 133 uM measured after 180 secs by Fluo-8 Calcium dye based fluorescence assay relative to control; settings: time 180.0 sec; how it was run: as §3
[20] = target: Transient receptor potential cation channel subfamily V member 1 (Homo sapiens) (UniProt Q8NER1); assay: Agonist activity at recombinant human TRPV1 stably expressed in HEK293 cells at 333 uM measured after 180 secs by Fluo-8 Calcium dye based fluorescence assay relative to control; settings: time 180.0 sec; how it was run: as §3
[21] = target: Transient receptor potential cation channel subfamily V member 1 (Homo sapiens) (UniProt Q8NER1); assay: Agonist activity at recombinant human TRPV1 stably expressed in HEK293 cells at 200 uM measured after 180 secs by Fluo-8 Calcium dye based fluorescence assay relative to control; settings: time 180.0 sec; how it was run: as §3
[22] = target: Transient receptor potential cation channel subfamily V member 1 (Homo sapiens) (UniProt Q8NER1); assay: Antagonist activity at recombinant human TRPV1 stably expressed in HEK293 cells assessed as inhibition of capsaicin-induced calcium flux at 133 uM preincubated for 5 mins followed by capsaicin addition and measured after 180 secs by Fluo-8 Calcium dye based fluorescence assay relative to control; settings: time 8.0 min; how it was run: as §1
[23] = target: Transient receptor potential cation channel subfamily V member 1 (Homo sapiens) (UniProt Q8NER1); assay: Agonist activity at recombinant human TRPV1 stably expressed in HEK293 cells at 66.7 uM measured after 180 secs by Fluo-8 Calcium dye based fluorescence assay relative to control; settings: time 180.0 sec; how it was run: as §3
Homo sapiens [24] = species on record: Homo sapiens; assay: Selectivity ratio of IC50 for antagonist activity at human TRPA1 stably expressed in HEK293 cells to IC50 for antagonist activity at recombinant human TRPM8 stably expressed in HEK293 cells
[25] = target: Transient receptor potential cation channel subfamily A member 1 (Homo sapiens) (UniProt O75762); assay: Antagonist activity at recombinant human TRPA1 stably expressed in HEK293 cells assessed as inhibition of AITC-induced calcium flux at 200 uM preincubated for 5 mins followed by AITC addition and measured after 180 secs by Fluo-8 Calcium dye based fluorescence assay relative to control; settings: time 8.0 min; how it was run: as §1
[26] = target: Transient receptor potential cation channel subfamily V member 1 (Homo sapiens) (UniProt Q8NER1); assay: Antagonist activity at recombinant human TRPV1 stably expressed in HEK293 cells assessed as inhibition of capsaicin-induced calcium flux at 66.7 uM preincubated for 5 mins followed by capsaicin addition and measured after 180 secs by Fluo-8 Calcium dye based fluorescence assay relative to control; settings: time 8.0 min; how it was run: as §1
[27] = target: Transient receptor potential cation channel subfamily A member 1 (Homo sapiens) (UniProt O75762); assay: Agonist activity at recombinant human TRPA1 stably expressed in HEK293 cells at 200 uM measured after 180 secs by Fluo-8 Calcium dye based fluorescence assay relative to control; settings: time 180.0 sec; how it was run: as §3
[28] = target: T1, Transient receptor potential cation channel subfamily M member 8; assay: Antagonist activity at TRPM8 (unknown origin) expressed in CHO cells assessed as inhibition of D-1607-induced reduction in cell viability by measuring cell viability at 10 uM by celltiter-glo ATP chemiluminescence assay relative to control; settings: filed as antagonist
Target sequence in this assay (Q7Z2W7 whole entry, looked up): as the sequence (Q7Z2W7 whole entry) above

[29] = target: Transient receptor potential cation channel subfamily A member 1 (Rattus norvegicus, UniProt Q6RI86); assay: Agonist activity at recombinant rat TRPA1 stably expressed in HEK293 cells assessed as increase in intracellular calcium release by Fluo-4AM dye based fluorescence assay
[30] = target: T2, Transient receptor potential cation channel subfamily M member 8; assay: Antagonist activity at recombinant rat TRPM8 stably expressed in HEK293 cells assessed as inhibition of icilin-induced intracellular calcium level preincubated for 5 mins followed by icilin addition by Fluo-4Am dye based fluorescence assay

- inhibition [1]: -5.89%
- inhibition [2]: 18.3%
- IC50 [3]: 700 nM
- inhibition [4]: 7.64%
- inhibition [5]: 11.9%
- inhibition [6]: 6.79%
- IC50 [7]: 1800 nM
- Activity [8]: 3.4%
- IC50 [9]: 805 nM
- Activity [10]: -0.83%
- Activity [11]: 4.57%
- inhibition [12]: 16.8%
- Activity [13]: 3.6%
- inhibition [14]: 24.9%
- IC50 [15]: 521 nM
- IC50 [16]: 117 nM
- Activity [18]: 2.1%
- Activity [19]: -0.2%
- Activity [20]: 7.9%
- Activity [21]: 4.8%
- inhibition [22]: -7.44%
- Activity [23]: 1.3%
- inhibition [25]: 18.7%
- inhibition [26]: -3.6%
- Activity [27]: 0.95%
Structure (SMILES): CC(C)[C@@H]1CC[C@@H](C)C[C@H]1NC(=O)c1ccc(-c2ccccc2)cc1
- Ratio IC50 (Homo sapiens [17]): > 400
- Ratio IC50 (Homo sapiens [24]): > 400

- IC50 [3]: 2000 nM
Structure (SMILES): C=C1[C@H](C)CC[C@@H](C(C)C)[C@@H]1OC(=O)c1ccccc1

Structure (SMILES): CC(C)[C@@H]1CC[C@@H](C)C[C@H]1OC(=O)N1CCc2ccccc2C1
- Activity [28]: 112%

Structure (SMILES): C=C(C)[C@@H]1CCC(C)=C[C@H]1c1c(O)cc(CCC)cc1O [CANNABIDIVARIN]
- EC50 [29]: 420 nM
- IC50 [30]: 900 nM

From ChEMBL document CHEMBL4706746, “Structural and in Vitro Functional Characterization of a Menthyl TRPM8 Antagonist Indicates Species-Dependent Regulation” (ACS Med Chem Lett, 2021)
